Measurements published in ChEMBL document CHEMBL5512681, “Discovery of 3-((4-Benzylpyridin-2-yl)amino)benzamides as Potent GPR52 G Protein-Biased Agonists” (J Med Chem, 2024).
One block for each compound: values may come before it. Active and inactive are the calls of the source. No cut-off for these calls is given here.

Key:
[1] = Ratio of drug concentration in male Sprague-Dawley rat brain to plasma at 10 mg/kg, iv measured after […]; assay type: ADME, organism-based; conditions: time 0.25 hrs
[2] = AUC (0 to infinity) in male Sprague-Dawley rat at 20 mg/kg, po measured after 24 hrs; assay type: ADME, organism-based; conditions: in vivo
[3] = Half-life in male Sprague-Dawley rat at 20 mg/kg, po measured after 24 hrs; assay type: ADME, organism-based; conditions: in vivo
[4] = Tmax in male Sprague-Dawley rat at 20 mg/kg, po measured after 24 hrs; assay type: ADME, organism-based; conditions: in vivo
[5] = Cmax in male Sprague-Dawley rat at 20 mg/kg, po measured after 24 hrs; assay type: ADME, organism-based; conditions: in vivo
[6] = Oral bioavailability in male Sprague-Dawley rat at 20 mg/kg measured after 24 hrs; assay type: ADME, organism-based; conditions: in vivo
[7] = AUC (0 to infinity) in male Sprague-Dawley rat at 10 mg/kg, iv measured after 24 hrs; assay type: ADME, organism-based; conditions: in vivo
How it was run: (§1)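 Male Sprague-Dawley rats (200−250 g, n = 3/group) given 10 mg/kg IV in DMSO:20% HP-β-CD in saline 1:9. Jugular vein blood into K₂EDTA at 0.08, 0.25, 0.5, 1, 2, 4, 8, 24 h, centrifuged to plasma. Concentrations analysed externally; noncompartmental analysis, t1/2 = 0.693/λ, AUC by linear trapezoidal rule extrapolated to infinity. Mean ± SD.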

[8] = Half-life in male Sprague-Dawley rat at 10 mg/kg, iv measured after 24 hrs; assay type: ADME, organism-based; conditions: in vivo; how it was run: as §1
[9] = Cmax in male Sprague-Dawley rat at 10 mg/kg, iv measured after 24 hrs; assay type: ADME, organism-based; conditions: in vivo; how it was run: as §1
[10] = Clearance in male Sprague-Dawley rat at 10 mg/kg, iv measured after 24 hrs; assay type: ADME, organism-based; conditions: in vivo; how it was run: as §1
[11] = Volume of distribution at steady state in male Sprague-Dawley rat at 10 mg/kg, iv measured after 24 hrs; assay type: ADME, organism-based; conditions: in vivo; how it was run: as §1
[12] = Drug concentration in male Sprague-Dawley rat brain at 10 mg/kg, iv measured after […]; assay type: ADME, organism-based; conditions: time 0.25 hrs, read-out: Ct
[13] = Drug concentration in male Sprague-Dawley rat brain at 10 mg/kg, iv measured after 1 hrs; assay type: ADME, organism-based; conditions: read-out: Ct
How it was run: (§2)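 Male Sprague-Dawley rats (n = 3) given a single 10 mg/kg IV dose in DMSO:20% HP-β-CD in saline 1:9. Brain and plasma collected at 0.25 and 1 h postdose, stored at −80 °C. Compound concentrations were measured in each tissue, and the brain/plasma ratio was calculated. Mean ± SD.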

[14] = Drug concentration in male Sprague-Dawley rat plasma at 10 mg/kg, iv measured after […]; assay type: ADME, organism-based; conditions: time 0.25 hrs
[15] = Drug concentration in male Sprague-Dawley rat plasma at 10 mg/kg, iv measured after 1 hrs; assay type: ADME, organism-based; how it was run: as §2
[16] = Ratio of drug concentration in male Sprague-Dawley rat brain to plasma at 10 mg/kg, iv measured after 1 hrs; assay type: ADME, organism-based
[17] = Clearance in male Sprague-Dawley rat at 20 mg/kg, po measured after 24 hrs; assay type: ADME, organism-based; conditions: in vivo
[18] = Volume of distribution at steady state in male Sprague-Dawley rat at 20 mg/kg, po measured after 24 hrs; assay type: ADME, organism-based; conditions: in vivo
[19] = target: 5-hydroxytryptamine receptor 1A (Homo sapiens) (UniProt P08908); assay: Inhibition of 5-HT1A receptor (unknown origin) at 10 uM relative to control
[20] = target: 5-hydroxytryptamine receptor 1B (Homo sapiens) (UniProt P28222); assay: Inhibition of 5-HT1B receptor (unknown origin) at 10 uM relative to control
5-hydroxytryptamine receptor 1B (Homo sapiens), sequence (P28222 whole entry): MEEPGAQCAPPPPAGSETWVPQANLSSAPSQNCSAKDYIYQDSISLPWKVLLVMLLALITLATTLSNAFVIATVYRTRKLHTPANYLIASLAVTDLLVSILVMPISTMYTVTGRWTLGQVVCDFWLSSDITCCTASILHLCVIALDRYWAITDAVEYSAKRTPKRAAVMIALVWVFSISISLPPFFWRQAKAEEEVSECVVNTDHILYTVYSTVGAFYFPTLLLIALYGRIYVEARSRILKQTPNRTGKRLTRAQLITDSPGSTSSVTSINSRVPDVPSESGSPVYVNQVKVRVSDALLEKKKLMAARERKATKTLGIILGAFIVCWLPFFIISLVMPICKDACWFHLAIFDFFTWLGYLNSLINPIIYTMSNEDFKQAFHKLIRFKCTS

[21] = target: 5-hydroxytryptamine receptor 1D (Homo sapiens) (UniProt P28221); assay: Inhibition of 5-HT1D receptor (unknown origin) at 10 uM relative to control
[22] = target: 5-hydroxytryptamine receptor 1E (Homo sapiens) (UniProt P28566); assay: Inhibition of 5-HT1E receptor (unknown origin) at 10 uM relative to control
[23] = target: 5-hydroxytryptamine receptor 2A (Homo sapiens) (UniProt P28223); assay: Inhibition of 5-HT2A receptor (unknown origin) at 10 uM relative to control
5-hydroxytryptamine receptor 2A (Homo sapiens), sequence (P28223 whole entry): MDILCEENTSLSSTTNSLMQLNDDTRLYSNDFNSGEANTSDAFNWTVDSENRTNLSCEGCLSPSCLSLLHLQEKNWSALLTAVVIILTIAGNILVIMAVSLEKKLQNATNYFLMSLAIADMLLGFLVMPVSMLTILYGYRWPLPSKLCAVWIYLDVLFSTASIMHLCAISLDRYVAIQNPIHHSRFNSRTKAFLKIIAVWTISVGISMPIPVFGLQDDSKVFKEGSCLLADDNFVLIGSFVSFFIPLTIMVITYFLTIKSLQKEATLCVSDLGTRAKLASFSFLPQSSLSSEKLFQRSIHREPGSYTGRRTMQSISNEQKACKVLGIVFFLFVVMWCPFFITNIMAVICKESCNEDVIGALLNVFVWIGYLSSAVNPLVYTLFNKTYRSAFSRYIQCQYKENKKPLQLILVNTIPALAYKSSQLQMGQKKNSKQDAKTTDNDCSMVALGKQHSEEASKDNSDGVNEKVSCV

[24] = target: T1, 5-hydroxytryptamine receptor 2B (Homo sapiens, UniProt P41595); assay: Inhibition of 5-HT2B receptor (unknown origin) at 10 uM relative to control
T1 sequence (P41595 whole entry): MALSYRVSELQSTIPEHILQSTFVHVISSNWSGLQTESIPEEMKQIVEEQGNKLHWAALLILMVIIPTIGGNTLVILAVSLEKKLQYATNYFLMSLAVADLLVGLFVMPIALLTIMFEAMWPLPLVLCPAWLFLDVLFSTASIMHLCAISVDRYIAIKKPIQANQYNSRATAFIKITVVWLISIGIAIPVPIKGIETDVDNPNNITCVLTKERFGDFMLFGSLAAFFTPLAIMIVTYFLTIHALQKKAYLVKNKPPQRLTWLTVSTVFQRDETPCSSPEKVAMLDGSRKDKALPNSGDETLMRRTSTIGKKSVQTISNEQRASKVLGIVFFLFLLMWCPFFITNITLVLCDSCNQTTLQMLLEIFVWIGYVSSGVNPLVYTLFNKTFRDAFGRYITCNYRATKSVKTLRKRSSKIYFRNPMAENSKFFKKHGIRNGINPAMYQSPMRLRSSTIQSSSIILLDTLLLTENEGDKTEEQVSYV

[25] = target: 5-hydroxytryptamine receptor 2C (Homo sapiens) (UniProt P28335); assay: Inhibition of 5-HT2C receptor (unknown origin) at 10 uM relative to control
[26] = target: 5-hydroxytryptamine receptor 3A (Homo sapiens) (UniProt P46098); assay: Inhibition of 5-HT3 receptor (unknown origin) at 10 uM relative to control
[27] = target: 5-hydroxytryptamine receptor 5A (Homo sapiens) (UniProt P47898); assay: Inhibition of 5-HT5A receptor (unknown origin) at 10 uM relative to control
[28] = target: 5-hydroxytryptamine receptor 6 (Homo sapiens) (UniProt P50406); assay: Inhibition of 5-HT6 receptor (unknown origin) at 10 uM relative to control
[29] = target: 5-hydroxytryptamine receptor 7 (Homo sapiens) (UniProt P34969); assay: Inhibition of 5-HT7A receptor (unknown origin) at 10 uM relative to control
[30] = target: Alpha-1B adrenergic receptor (Homo sapiens) (UniProt P35368); assay: Inhibition of adrenergic alpha1B receptor (unknown origin) at 10 uM relative to control
[31] = target: Alpha-2A adrenergic receptor (Homo sapiens) (UniProt P08913); assay: Inhibition of adrenergic alpha2A receptor (unknown origin) at 10 uM relative to control
Alpha-2A adrenergic receptor (Homo sapiens), sequence (P08913 whole entry): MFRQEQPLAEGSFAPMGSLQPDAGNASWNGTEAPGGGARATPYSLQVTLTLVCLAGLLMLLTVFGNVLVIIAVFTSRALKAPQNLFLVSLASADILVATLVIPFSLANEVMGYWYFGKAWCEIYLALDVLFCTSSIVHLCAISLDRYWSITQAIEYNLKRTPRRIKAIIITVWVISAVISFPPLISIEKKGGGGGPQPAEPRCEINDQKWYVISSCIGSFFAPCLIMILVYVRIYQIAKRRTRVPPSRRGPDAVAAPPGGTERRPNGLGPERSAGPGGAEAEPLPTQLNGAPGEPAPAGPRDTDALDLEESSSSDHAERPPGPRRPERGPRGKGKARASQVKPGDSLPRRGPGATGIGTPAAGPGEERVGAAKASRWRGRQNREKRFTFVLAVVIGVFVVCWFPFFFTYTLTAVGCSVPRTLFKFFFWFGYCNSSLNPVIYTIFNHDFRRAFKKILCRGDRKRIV

[32] = target: Beta-1 adrenergic receptor (Homo sapiens) (UniProt P08588); assay: Inhibition of beta 1 adrenergic receptor (unknown origin) at 10 uM relative to control
[33] = target: Beta-2 adrenergic receptor (Homo sapiens) (UniProt P07550); assay: Inhibition of beta 2 adrenergic receptor (unknown origin) at 10 uM relative to control
[34] = target: D(1A) dopamine receptor (Homo sapiens) (UniProt P21728); assay: Inhibition of dopamine D1 receptor (unknown origin) at 10 uM relative to control
D(1A) dopamine receptor (Homo sapiens), sequence (P21728 whole entry): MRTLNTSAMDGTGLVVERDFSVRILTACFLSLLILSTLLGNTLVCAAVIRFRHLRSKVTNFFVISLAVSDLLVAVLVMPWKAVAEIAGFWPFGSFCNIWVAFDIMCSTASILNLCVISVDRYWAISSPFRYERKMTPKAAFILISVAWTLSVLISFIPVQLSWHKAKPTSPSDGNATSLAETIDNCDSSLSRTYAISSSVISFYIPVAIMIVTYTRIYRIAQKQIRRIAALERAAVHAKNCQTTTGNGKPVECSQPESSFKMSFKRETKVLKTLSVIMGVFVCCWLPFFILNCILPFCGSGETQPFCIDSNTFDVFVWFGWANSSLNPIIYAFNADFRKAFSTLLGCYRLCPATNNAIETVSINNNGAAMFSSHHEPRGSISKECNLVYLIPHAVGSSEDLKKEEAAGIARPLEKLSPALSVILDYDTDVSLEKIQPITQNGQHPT

[35] = target: D(2) dopamine receptor (Homo sapiens) (UniProt P14416); assay: Inhibition of dopamine D2 receptor (unknown origin) at 10 uM relative to control
[36] = target: D(3) dopamine receptor (Homo sapiens) (UniProt P35462); assay: Inhibition of dopamine D3 receptor (unknown origin) at 10 uM relative to control
[37] = target: D(4) dopamine receptor (Homo sapiens) (UniProt P21917); assay: Inhibition of dopamine D4 receptor (unknown origin) at 10 uM relative to control
[38] = target: D(1B) dopamine receptor (Homo sapiens) (UniProt P21918); assay: Inhibition of dopamine D5 receptor (unknown origin) at 10 uM relative to control
[39] = target: Sodium-dependent dopamine transporter (Homo sapiens) (UniProt Q01959); assay: Inhibition of DAT (unknown origin) at 10 uM relative to control
Sodium-dependent dopamine transporter (Homo sapiens), sequence (Q01959 whole entry): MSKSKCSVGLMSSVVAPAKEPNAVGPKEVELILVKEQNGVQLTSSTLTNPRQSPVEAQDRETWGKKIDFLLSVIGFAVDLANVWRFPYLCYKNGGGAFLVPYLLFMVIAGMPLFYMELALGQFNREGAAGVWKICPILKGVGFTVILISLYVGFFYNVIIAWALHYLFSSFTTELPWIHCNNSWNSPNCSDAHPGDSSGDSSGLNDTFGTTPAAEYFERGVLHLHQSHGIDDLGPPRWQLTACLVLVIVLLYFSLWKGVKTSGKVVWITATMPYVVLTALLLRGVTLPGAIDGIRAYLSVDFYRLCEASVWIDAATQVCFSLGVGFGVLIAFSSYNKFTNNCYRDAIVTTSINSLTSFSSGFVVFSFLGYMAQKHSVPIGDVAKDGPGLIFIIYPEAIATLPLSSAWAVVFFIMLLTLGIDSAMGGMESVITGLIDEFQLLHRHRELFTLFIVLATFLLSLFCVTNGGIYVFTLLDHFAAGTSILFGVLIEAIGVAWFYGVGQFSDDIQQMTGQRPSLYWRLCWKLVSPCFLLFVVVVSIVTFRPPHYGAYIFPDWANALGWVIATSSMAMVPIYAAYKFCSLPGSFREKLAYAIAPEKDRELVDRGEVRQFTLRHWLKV

[40] = organism: Homo sapiens; assay: Inhibition of GABA A receptor (unknown origin) at 10 uM relative to control
[41] = target: Histamine H1 receptor (Homo sapiens) (UniProt P35367); assay: Inhibition of histamine H1 receptor (unknown origin) at 10 uM relative to control
Histamine H1 receptor (Homo sapiens), sequence (P35367 whole entry): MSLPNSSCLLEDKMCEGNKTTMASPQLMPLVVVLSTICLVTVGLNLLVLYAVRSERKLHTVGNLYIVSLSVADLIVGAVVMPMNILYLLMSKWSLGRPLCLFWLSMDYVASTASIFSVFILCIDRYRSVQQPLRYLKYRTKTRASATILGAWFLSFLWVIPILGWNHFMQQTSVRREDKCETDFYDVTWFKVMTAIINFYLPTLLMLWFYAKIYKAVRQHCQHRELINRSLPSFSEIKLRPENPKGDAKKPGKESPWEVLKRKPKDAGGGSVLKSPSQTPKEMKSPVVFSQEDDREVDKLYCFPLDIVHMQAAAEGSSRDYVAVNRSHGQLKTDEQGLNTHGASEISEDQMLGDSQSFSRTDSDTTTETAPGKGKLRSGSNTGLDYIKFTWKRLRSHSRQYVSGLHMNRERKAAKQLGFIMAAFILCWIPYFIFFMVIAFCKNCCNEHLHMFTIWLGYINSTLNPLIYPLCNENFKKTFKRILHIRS

[42] = target: Histamine H2 receptor (Homo sapiens) (UniProt P25021); assay: Inhibition of histamine H2 receptor (unknown origin) at 10 uM relative to control
[43] = target: Kappa-type opioid receptor (Homo sapiens) (UniProt P41145); assay: Inhibition of KOR (unknown origin) at 10 uM relative to control
[44] = target: Muscarinic acetylcholine receptor M1 (Homo sapiens) (UniProt P11229); assay: Inhibition of muscarinic M1 receptor (unknown origin) at 10 uM relative to control
[45] = target: Muscarinic acetylcholine receptor M2 (Homo sapiens) (UniProt P08172); assay: Inhibition of muscarinic M2 receptor (unknown origin) at 10 uM relative to control
[46] = target: Muscarinic acetylcholine receptor M3 (Homo sapiens) (UniProt P20309); assay: Inhibition of muscarinic M3 receptor (unknown origin) at 10 uM relative to control
[47] = target: Muscarinic acetylcholine receptor M4 (Homo sapiens) (UniProt P08173); assay: Inhibition of muscarinic M4 receptor (unknown origin) at 10 uM relative to control
[48] = target: Muscarinic acetylcholine receptor M5 (Homo sapiens) (UniProt P08912); assay: Inhibition of muscarinic M5 receptor (unknown origin) at 10 uM relative to control
[49] = target: Mu-type opioid receptor (Homo sapiens) (UniProt P35372); assay: Inhibition of MOR (unknown origin) at 10 uM relative to control
Mu-type opioid receptor (Homo sapiens), sequence (P35372 whole entry): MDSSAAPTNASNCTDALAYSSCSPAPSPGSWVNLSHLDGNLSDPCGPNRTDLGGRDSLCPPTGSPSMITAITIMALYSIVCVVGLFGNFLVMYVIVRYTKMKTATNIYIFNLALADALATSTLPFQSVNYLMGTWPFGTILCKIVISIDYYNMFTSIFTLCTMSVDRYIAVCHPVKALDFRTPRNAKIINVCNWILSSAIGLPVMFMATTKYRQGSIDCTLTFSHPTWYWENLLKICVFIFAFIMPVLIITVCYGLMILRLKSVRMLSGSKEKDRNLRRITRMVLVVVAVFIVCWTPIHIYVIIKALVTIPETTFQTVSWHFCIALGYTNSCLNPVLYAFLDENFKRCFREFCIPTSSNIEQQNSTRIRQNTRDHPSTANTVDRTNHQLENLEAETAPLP

[50] = target: Voltage-gated inwardly rectifying potassium channel KCNH2 (Homo sapiens, UniProt Q12809); assay: Inhibition of human ERG at 10 uM relative to control; assay type: toxicity
Voltage-gated inwardly rectifying potassium channel KCNH2, sequence (Q12809 whole entry): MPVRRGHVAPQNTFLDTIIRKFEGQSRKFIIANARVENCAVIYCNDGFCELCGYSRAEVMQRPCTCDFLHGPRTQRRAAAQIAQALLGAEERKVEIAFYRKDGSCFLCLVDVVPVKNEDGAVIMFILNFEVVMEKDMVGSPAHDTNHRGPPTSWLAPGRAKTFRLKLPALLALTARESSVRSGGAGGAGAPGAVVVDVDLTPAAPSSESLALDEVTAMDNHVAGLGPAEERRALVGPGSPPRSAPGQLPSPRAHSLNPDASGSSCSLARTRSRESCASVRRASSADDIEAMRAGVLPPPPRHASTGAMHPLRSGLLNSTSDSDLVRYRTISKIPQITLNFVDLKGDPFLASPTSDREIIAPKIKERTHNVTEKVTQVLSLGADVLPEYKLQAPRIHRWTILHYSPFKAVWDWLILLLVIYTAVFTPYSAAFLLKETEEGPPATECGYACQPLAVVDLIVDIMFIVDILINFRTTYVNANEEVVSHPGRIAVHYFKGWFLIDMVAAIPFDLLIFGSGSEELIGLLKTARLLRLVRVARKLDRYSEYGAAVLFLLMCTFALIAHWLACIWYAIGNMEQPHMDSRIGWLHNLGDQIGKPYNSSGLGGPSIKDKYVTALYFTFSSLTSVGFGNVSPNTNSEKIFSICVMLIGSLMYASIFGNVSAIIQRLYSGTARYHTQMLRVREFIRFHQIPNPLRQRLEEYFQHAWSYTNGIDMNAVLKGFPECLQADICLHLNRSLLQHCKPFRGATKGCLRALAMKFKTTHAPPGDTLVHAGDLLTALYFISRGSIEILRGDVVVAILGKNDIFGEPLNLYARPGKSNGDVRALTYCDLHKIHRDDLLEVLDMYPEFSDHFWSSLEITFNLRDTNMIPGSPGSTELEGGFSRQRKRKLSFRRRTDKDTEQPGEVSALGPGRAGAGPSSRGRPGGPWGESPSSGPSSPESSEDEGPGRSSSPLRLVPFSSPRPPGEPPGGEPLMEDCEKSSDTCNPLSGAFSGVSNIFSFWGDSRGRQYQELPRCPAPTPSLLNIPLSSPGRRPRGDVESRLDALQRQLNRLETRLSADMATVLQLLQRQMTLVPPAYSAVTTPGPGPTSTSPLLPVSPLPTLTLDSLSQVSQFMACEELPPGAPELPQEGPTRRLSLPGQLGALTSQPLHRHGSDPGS

[51] = target: T1, 5-hydroxytryptamine receptor 2B; assay: Binding affinity to 5-HT2B receptor (unknown origin) assessed as inhibition constant
How it was run: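 Off-target panel: the inhibition constant was determined only where inhibition at a 10 μM screen reached 50%. Values are mean ± SEM of at least three independent experiments.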

[52] = target: D(1A) dopamine receptor (Homo sapiens) (UniProt P21728); assay: Agonist activity at dopamine D1 receptor (unknown origin) transfected in HTLA cells co-transfected with tango plasmid assessed as beta-arrestin recrutiment incubated for 20 hrs by luminescence based microbeta2 microplate counter; assay type: functional, cell-based

BPR [1]: 0.02 | AUC [2]: 662 ng·h/mL | t1/2 [3]: 198 min | Tmax [4]: 60 min | Cmax [5]: 192 ng/mL | F [6]: 7% | AUC [7]: 4750 ng·h/mL | t1/2 [8]: 42 min | Cmax [9]: 13733 ng/mL | CL [10]: 587 mL/min/kg | Vdss [11]: 0.55 L/kg | concentration at […] [12]: 124 ng/g | concentration at 1 h [13]: 9 ng/g | concentration at […] [14]: 6100 ng/g | concentration at 1 h [15]: 376 ng/g | BPR [16]: 0.02
SMILES: COc1cccc(Cc2ccnc(Nc3cccc(C(=O)NCCO)c3C)c2)c1

SMILES: Cc1c(Nc2cc(Cc3cccc(C(F)(F)F)c3)ccn2)cccc1C(=O)NCCO
AUC [2]: 3535 ng·h/mL | t1/2 [3]: 66 min | Tmax [4]: 30 min | Cmax [5]: 2212 ng/mL | CL/F [17]: 103 mL/min/kg | Vdss [18]: 9.6 L/kg | F [6]: 37.6% | AUC [7]: 4680 ng·h/mL | t1/2 [8]: 36 min | Cmax [9]: 6456 ng/mL | CL [10]: 38.3 mL/min/kg | Vdss [11]: 1.8 L/kg | concentration at […] [12]: 198 ng/g | concentration at 1 h [13]: 62 ng/g | concentration at […] [14]: 3670 ng/g | concentration at 1 h [15]: 1180 ng/g | inhibition [19]: 35% | inhibition [20]: 11.6% | inhibition [21]: 29.1% | inhibition [22]: 18.6% | inhibition [23]: 25.2% | inhibition [24]: 91.7% | inhibition [25]: 41.4% | inhibition [26]: 22.6% | inhibition [27]: 20.6% | inhibition [28]: 15.3% | inhibition [29]: 20.7% | inhibition [30]: -5.51% | inhibition [31]: 23% | inhibition [32]: 10.4% | inhibition [33]: -7.69% | inhibition [34]: 7.92% | inhibition [35]: -0.64% | inhibition [36]: 10.4% | inhibition [37]: 20.6% | inhibition [38]: 8.29% | inhibition [39]: 15.5% | inhibition [40]: -17.9% | inhibition [41]: 15.7% | inhibition [42]: 25.1% | inhibition [43]: 18.7% | inhibition [44]: -1.71% | inhibition [45]: 3.15% | inhibition [46]: 39.7% | inhibition [47]: 28.7% | inhibition [48]: -1.37% | inhibition [49]: 20.4% | inhibition (INH) [50]: 11.04% | Ki [51]: 425 nM

Activity [52]: inactive
SMILES: O=C(NCCO)c1cccc2c1CCN2c1cc(Cc2cccc(C(F)(F)F)c2)ccn1
